These results are taken from ChEMBL document CHEMBL2150978, “Phosphorodiamidates as a promising new phosphate prodrug motif for antiviral drug discovery: application to anti-HCV agents” (J Med Chem, 2011).

Where only a bound is given, the exact number is not on record here.

One data set has as its system Hepatitis C virus. Nature of the data set: Antiviral activity against Hepatitis C virus subtype 1b Con1 infected in human Huh7 cells assessed as inhibition of HCV replicon-encoded Renilla luciferase reporter activity after 72 hrs by HCV replicon assay. Format: functional, organism-based, Hepacivirus hominis. The following applies: Con1, Huh-7, 72 h. In a few lines:
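Huh7 cells stably carrying a bicistronic subgenomic genotype 1b (Con1) replicon with Renilla luciferase reporter, seeded at 2 × 10⁴ cells/well the day before. Four-fold serial dilutions in growth medium, no-drug controls on each plate; 3 days at 37 °C, 5% CO₂. Luciferase reagent 20 min, then luminescence (RLU) read; EC₅₀ derived.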
For orientation: Replicon systems follow genome replication, usually without infectious particles.

Data set [1] is described as follows: Cytotoxicity against human HuH7 cells after 3 days. Format: cell-based, Huh-7. In a few lines: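 Huh7 replicon cells seeded at 2 × 10⁴ per well one day before dosing. Four-fold serial dilutions in growth medium, no-drug controls on each plate. Incubated 3 days at 37 °C, 5% CO₂. Viability read by CellTiter-Glo luminescence after 20 min with reagent.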

Turning to `COc1nc(N)nc2c1ncn2[C@@H]1O[C@H](COP(=O)(N[C@H](C(=O)OCC(C)(C)C)c2ccccc2)N[C@H](C(=O)OCC(C)(C)C)c2ccccc2)[C@@H](O)[C@@]1(C)O` (mixture of isomers), in the data set with Hepatitis C virus, the EC50 – broadly, the concentration that produces a half-maximal response – came to 0.27 µM and the EC90 (commonly the point of the concentration-response curve where the effect stands at 90%) is 1.5 µM. Half-maximal cytotoxicity in data set [1] (CC50 at 72 h) was put at 24 µM.
The like results for `COc1nc(N)nc2c1ncn2[C@@H]1O[C@H](COP(=O)(N[C@@H](CC(C)C)C(=O)OC2CCCCC2)N[C@@H](CC(C)C)C(=O)OC2CCCCC2)[C@@H](O)[C@@]1(C)O` (mixture of isomers) were, in that order, 0.45 µM, 2 µM and 20 µM.
The matching figures for `COc1nc(N)nc2c1ncn2[C@@H]1O[C@H](COP(=O)(N[C@@H](C)C(=O)O[C@@H](C)c2ccccc2)N[C@@H](C)C(=O)O[C@@H](C)c2ccccc2)[C@@H](O)[C@@]1(C)O` (mixture of isomers): 0.49 µM, 1.7 µM and 88 µM.
The matching figures for `COC(=O)[C@@H](NP(=O)(N[C@@H](C)C(=O)OCC(C)(C)C)OC[C@H]1O[C@@H](n2cnc3c(OC)nc(N)nc32)[C@](C)(O)[C@@H]1O)C(C)C` (mixture of isomers): 0.17 µM, 0.69 µM and over 100 µM.
With `COc1nc(N)nc2c1ncn2[C@@H]1O[C@H](COP(=O)(N[C@@H](C)C(=O)OC2CCCCC2)N[C@@H](C)C(=O)OC2CCCCC2)[C@@H](O)[C@@]1(C)O` (mixture of isomers), in the data set on Hepatitis C virus, the EC50 turned out to be 0.05 µM and the EC90 is 0.19 µM. In data set [1], the CC50 (usually the concentration at which the toxic effect on the cells reaches its halfway point) at 72 h was over 100 µM.
On to `COc1nc(N)nc2c1ncn2[C@@H]1O[C@H](COP(=O)(N[C@@H](Cc2ccccc2)C(=O)OC2CCCCC2)N[C@@H](Cc2ccccc2)C(=O)OC2CCCCC2)[C@@H](O)[C@@]1(C)O` (mixture of isomers), for which, in the data set with Hepatitis C virus, the EC50 was 0.5 µM and the EC90 amounted to 2 µM. In addition, in data set [1], the CC50 at 72 h stood at 25 µM.
The matching figures for `COc1nc(N)nc2c1ncn2[C@@H]1O[C@H](COP(=O)(N[C@@H](C)C(=O)OC(C)C)N[C@@H](C)C(=O)OC(C)C)[C@@H](O)[C@@]1(C)O` (mixture of isomers): 0.49 µM, 2.1 µM and over 100 µM.
For `COc1nc(N)nc2c1ncn2[C@@H]1O[C@H](COP(=O)(N[C@@H](CC(C)C)C(=O)OCc2ccccc2)N[C@@H](CC(C)C)C(=O)OCc2ccccc2)[C@@H](O)[C@@]1(C)O` (mixture of isomers), in the data set with Hepatitis C virus, the EC50 is 0.38 µM and the EC90 was 1.31 µM. In data set [1], this compound displayed a CC50 at 72 h of 39 µM.
The matching figures for `COc1nc(N)nc2c1ncn2[C@@H]1O[C@H](COP(=O)(NCCC(=O)OCc2ccccc2)NCCC(=O)OCc2ccccc2)[C@@H](O)[C@@]1(C)O` (mixture of isomers): 3.8 µM, over 10 µM and over 100 µM.
The like results for `COc1nc(N)nc2c1ncn2[C@@H]1O[C@H](COP(=O)(N[C@@H](C)C(=O)OCc2ccccc2)N[C@@H](C)C(=O)OCc2ccccc2)[C@@H](O)[C@@]1(C)O` (mixture of isomers) were, in that order, 0.49 µM, 1.6 µM and over 100 µM.
Consider `COc1nc(N)nc2c1ncn2[C@@H]1O[C@H](CO)[C@@H](O)[C@@]1(C)O` [BETA-2'-C-METHYL-6-O-METHYL GUANOSINE], for which, in the data set on Hepatitis C virus, the EC50 was 4.4 µM and the EC90 was 19.4 µM. The compound also registered a CC50 at 72 h in data set [1] of over 100 µM.
In the case of `COc1nc(N)nc2c1ncn2[C@@H]1O[C@H](COP(=O)(N[C@@H](C)C(=O)OCc2ccc(F)cc2F)N[C@@H](C)C(=O)OCc2ccc(F)cc2F)[C@@H](O)[C@@]1(C)O` (mixture of isomers), in the data set on Hepatitis C virus, the EC50 was 0.26 µM and the EC90 came out at 1.07 µM. In addition, in data set [1], the cytotoxic concentration (CC50) at 72 h turned out to be 54 µM.
Take `COc1nc(N)nc2c1ncn2[C@@H]1O[C@H](COP(=O)(N[C@H](C(=O)OC2CCCCC2)C(C)C)N[C@H](C(=O)OC2CCCCC2)C(C)C)[C@@H](O)[C@@]1(C)O` (mixture of isomers): in the data set on Hepatitis C virus, the EC50 was determined as 2.5 µM and the EC90 stood at 10 µM. Besides, the CC50 at 72 h in data set [1] was 20 µM.
As for `COc1nc(N)nc2c1ncn2[C@@H]1O[C@H](COP(=O)(N[C@@H](C)C(=O)OC2CCC2)N[C@@H](C)C(=O)OC2CCC2)[C@@H](O)[C@@]1(C)O` (mixture of isomers), in the data set with Hepatitis C virus, the EC50 stood at 0.32 µM and the EC90 was determined as 0.8 µM. Also, in data set [1], the CC50 at 72 h is over 100 µM.
Take `COc1nc(N)nc2c1ncn2[C@@H]1O[C@H](COP(=O)(N[C@@H](CCSC)C(=O)OC2CCCCC2)N[C@@H](CCSC)C(=O)OC2CCCCC2)[C@@H](O)[C@@]1(C)O` (mixture of isomers): in the data set on Hepatitis C virus, the EC50 amounted to 0.6 µM and the EC90 was found to be 2.6 µM. This compound also yielded a CC50 at 72 h in data set [1] of 51 µM.
On to `CCOc1nc(N)nc2c1ncn2[C@@H]1O[C@H](CO)[C@@H](O)[C@@]1(C)O`, for which, in the data set with Hepatitis C virus, the EC50 is 9.5 µM and the EC90 worked out at 24.5 µM. The same compound had a CC50 at 72 h in data set [1] of over 100 µM.
On to `CCOc1nc(N)nc2c1ncn2[C@@H]1O[C@H](COP(=O)(N[C@@H](C)C(=O)OCc2ccccc2)N[C@@H](C)C(=O)OCc2ccccc2)[C@@H](O)[C@@]1(C)O` (mixture of isomers), for which, in the data set on Hepatitis C virus, the EC50 is 0.29 µM and the EC90 came out at 1 µM. The compound further had a CC50 at 72 h in data set [1] of 62 µM.
The like results for `CCCCCNP(=O)(N[C@@H](C)C(=O)OCC(C)(C)C)OC[C@H]1O[C@@H](n2cnc3c(OC)nc(N)nc32)[C@](C)(O)[C@@H]1O` (mixture of isomers) were, in that order, 0.11 µM, 0.52 µM and over 100 µM.
The matching figures for `CCCOC(=O)[C@H](C)NP(=O)(N[C@@H](C)C(=O)OCCC)OC[C@H]1O[C@@H](n2cnc3c(OC)nc(N)nc32)[C@](C)(O)[C@@H]1O` (mixture of isomers): 0.28 µM, 1.2 µM and over 100 µM.
The matching figures for `C[C@@]1(O)[C@H](O)[C@@H](CO)O[C@H]1n1cnc2c(=O)[nH]c(N)nc21` [2'-B-METHYL-GUANOSINE]: 2.2 µM, 8.3 µM and over 100 µM.
Take `COc1nc(N)nc2c1ncn2[C@@H]1O[C@H](COP(=O)(NCc2ccccc2)N[C@@H](C)C(=O)OCC(C)(C)C)[C@@H](O)[C@@]1(C)O` (mixture of isomers): in the data set on Hepatitis C virus, the EC50 came out at 0.43 µM and the EC90 stood at 1.9 µM. This compound registered a CC50 at 72 h in data set [1] of over 100 µM.
Take `CCCCNP(=O)(NCCCC)OC[C@H]1O[C@@H](n2cnc3c(OC)nc(N)nc32)[C@](C)(O)[C@@H]1O` (mixture of isomers): in the data set with Hepatitis C virus, the EC50 turned out to be 37.8 µM and the EC90 was over 40 µM. This compound also had a CC50 at 72 h in data set [1] of over 100 µM.
As for `COc1nc(N)nc2c1ncn2[C@@H]1O[C@H](COP(=O)(N[C@@H](C)C(=O)OCCC(C)(C)C)N[C@@H](C)C(=O)OCCC(C)(C)C)[C@@H](O)[C@@]1(C)O` (mixture of isomers), in the data set with Hepatitis C virus, the EC50 was 0.02 µM and the EC90 was 0.09 µM. Further, the CC50 at 72 h in data set [1] was determined as 71 µM.
For `COc1nc(N)nc2c1ncn2[C@@H]1O[C@H](COP(=O)(N[C@@H](C)C(=O)OCc2ccccc2)N[C@@H](C)C(=O)OCC(C)(C)C)[C@@H](O)[C@@]1(C)O` (mixture of isomers), in the data set with Hepatitis C virus, the EC50 is 0.15 µM and the EC90 was 0.4 µM. The same compound had a CC50 at 72 h in data set [1] of over 100 µM.
Regarding `COC(=O)[C@H](Cc1ccc(OC(C)(C)C)cc1)NP(=O)(N[C@@H](Cc1ccc(OC(C)(C)C)cc1)C(=O)OC)OC[C@H]1O[C@@H](n2cnc3c(OC)nc(N)nc32)[C@](C)(O)[C@@H]1O` (mixture of isomers), in the data set on Hepatitis C virus, the EC50 stood at 0.11 µM and the 90% effect concentration (EC90) came to 0.5 µM. For the same compound, in data set [1], it took 89 µM to reach half-maximal cytotoxicity (CC50 at 72 h).
With `COc1nc(N)nc2c1ncn2[C@@H]1O[C@H](COP(=O)(N[C@@H](C)C(=O)OCC2CC2)N[C@@H](C)C(=O)OCC2CC2)[C@@H](O)[C@@]1(C)O` (mixture of isomers), in the data set on Hepatitis C virus, the EC50 was 0.21 µM and the EC90 was 0.66 µM. This compound had a CC50 at 72 h in data set [1] of over 100 µM.
As to `COC(=O)[C@H](C)NP(=O)(N[C@@H](C)C(=O)OC)OC[C@H]1O[C@@H](n2cnc3c(OC)nc(N)nc32)[C@](C)(O)[C@@H]1O` (mixture of isomers), in the data set on Hepatitis C virus, the EC50 is 5.9 µM and the EC90 is over 10 µM. Also, in data set [1], the CC50 at 72 h is over 100 µM.
The matching figures for `COc1nc(N)nc2c1ncn2[C@@H]1O[C@H](COP(=O)(NC2CC2)N[C@@H](C)C(=O)OCC(C)(C)C)[C@@H](O)[C@@]1(C)O` (mixture of isomers): 0.87 µM, 4.7 µM and over 100 µM.
The like results for `CCOC(=O)[C@H](C)NP(=O)(N[C@@H](C)C(=O)OCC)OC[C@H]1O[C@@H](n2cnc3c(OC)nc(N)nc32)[C@](C)(O)[C@@H]1O` (mixture of isomers) were, in that order, 1.2 µM, 4.1 µM and over 100 µM.
On to `CCOc1nc(N)nc2c1ncn2[C@@H]1O[C@H](COP(=O)(N[C@@H](C)C(=O)OC2CCCCC2)N[C@@H](C)C(=O)OC2CCCCC2)[C@@H](O)[C@@]1(C)O` (mixture of isomers), for which, in the data set with Hepatitis C virus, the EC50 was found to be 0.05 µM and the EC90 came to 0.15 µM. Further, the CC50 at 72 h in data set [1] came out at 69 µM.
The like results for `COc1nc(N)nc2c1ncn2[C@@H]1O[C@H](COP(=O)(N[C@H](C(=O)N[C@@H](C)C(=O)OCC(C)(C)C)C(C)C)N[C@H](C(=O)N[C@@H](C)C(=O)OCC(C)(C)C)C(C)C)[C@@H](O)[C@@]1(C)O` (mixture of isomers) were, in that order, 0.54 µM, 2.4 µM and over 100 µM.
For the compound `COc1nc(N)nc2c1ncn2[C@@H]1O[C@H](COP(=O)(N[C@@H](C)C(=O)OCC(C)C)N[C@@H](C)C(=O)OCC(C)C)[C@@H](O)[C@@]1(C)O` (mixture of isomers), in the data set with Hepatitis C virus, the EC50 stood at 0.07 µM and the EC90 is 0.26 µM. In data set [1], this compound registered a CC50 at 72 h of over 100 µM.
